Measurements published in ChEMBL document CHEMBL1671820, “Incorporation of basic side chains into cryptolepine scaffold: structure-antimalarial activity relationships and mechanistic studies” (J Med Chem, 2011).

Key:
Plasmodium falciparum [1] = assay: Antiplasmodial activity against chloroquine-sensitive ring stage Plasmodium falciparum 3D7 infected in human red blood cells after 48 hrs; format: functional, organism-based; conditions: 3D7, 48 h
Heme = assay: Binding affinity to heme by UV-visible titration
Procedure, shortened: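 Hematin monomer (FPIX-OH, 10 μM) in pH 5.5 HEPES-buffered 40% DMSO v/v at 25 C, titrated with ligand from 100 μM solution until above hematin concentration. Stirred 1 min per addition; spectra 230–500 nm, Soret change at 402 nm. Absorbance dilution-corrected, nonlinear fit for Kd; Kass calculated from Kd.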

Vero = assay: Cytotoxicity against african green monkey Vero cells after 48 hrs by MTT assay; format: cell-based; conditions: Chlorocebus sabaeus
Procedure, shortened: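 Vero monkey kidney cells in DMEM with 10% FBS at 37 C, 7% CO2; seeded 15000 cells/well and adhered overnight. Log dilutions from 30 mg/mL DMSO stock, 48 h exposure. MTT at 0.5 mg/mL final for 2 h; formazan dissolved in 95% ethanol, read at 570 nm. Viability relative to DMSO-medium wells; IC50 from concentration–viability curve; doxorubicin as standard.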

Plasmodium falciparum [2] = assay: Antiplasmodial activity against chloroquine-resistant ring stage Plasmodium falciparum W2 infected in human red blood cells after 48 hrs; format: functional, organism-based; conditions: W2, 48 h
Plasmodium falciparum [3] = assay: Antiplasmodial activity against chloroquine-sensitive, mefloquine-resistant ring stage Plasmodium falciparum D6 infected in human red blood cells after 48 hrs; format: functional, organism-based; conditions: D6, 48 h
[4] = Selectivity index, ratio of IC50 for african green monkey Vero cells to IC50 for chloroquine-resistant ring stage Plasmodium falciparum W2; format: toxicity, cell-based; conditions: read-out: Ratio IC50
Procedure, shortened: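 Vero IC50 divided by W2 IC50. Vero: 15000 cells/well adhered overnight, then log dilutions from 30 mg/mL DMSO stock for 48 h. MTT 0.5 mg/mL final for 2 h at 37 C, formazan dissolved in 95% ethanol, A570 read against DMSO vehicle as 100% viability. W2: 48 h YOYO-1 flow-cytometric growth assay in human erythrocytes.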

Plasmodium falciparum [5] = assay: Antiplasmodial activity against chloroquine and pyrimethamine-resistant ring stage Plasmodium falciparum V1/S infected in human red blood cells after 48 hrs; format: functional, organism-based
Nucleic Acid = assay: Binding affinity to s(GATCCTAGGATC)2-DNA by fluorescence spectroscopy; format: nucleic-acid assay
Procedure, shortened: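 Buffer 0.01 M phosphate pH 7.4, 0.1 M NaCl, 25.0 C, 1 cm quartz cuvettes. Fluorescence: excitation 339 nm, emission 450–500 nm. Dilution-corrected intensity change fitted to single-site binding for Kd; Kass taken as 1/Kd.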

[6] = Inhibition of Plasmodium falciparum falcipain 2
Plasmodium falciparum [7] = assay: Resistance index, ratio of IC50 for chloroquine-resistant ring stage Plasmodium falciparum W2 to IC50 for chloroquine-sensitive ring stage Plasmodium falciparum 3D7; format: functional
Procedure, shortened: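 W2 IC50 divided by 3D7 IC50. Both were measured by 48 h YOYO-1 flow-cytometric growth assay on sorbitol-synchronised 1% ring-stage cultures in human erythrocytes at 37 C under 3% O2.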

[8] = Inhibition of Plasmodium falciparum falcipain 3

| Structure (SMILES) | IC50 (Plasmodium falciparum [1]) [µM] | Ka (Heme) [×10⁶ /M] | IC50 (Vero) [µM] | IC50 (Plasmodium falciparum [2]) [µM] | IC50 (Plasmodium falciparum [3]) [µM] | selectivity ratio [4] | IC50 (Plasmodium falciparum [5]) [µM] | Ka (Nucleic Acid) [×10⁶ /M] | IC50 [6] [µM] | Ratio IC50 (Plasmodium falciparum [7]) | IC50 [8] [µM] |
| --- | --- | --- | --- | --- | --- | --- | --- | --- | --- | --- | --- |
| CCN(CC)CCCNc1c2ccc(Cl)cc2[n+](C)c2c1[nH]c1ccccc12.[Cl-] | 0.034 | 0.11 | 13 | 0.021 | 0.07 | 60 | 0.04 | 17 | 11 | 0.5 | – |
| C[n+]1c2ccccc2c(Nc2ccc(N3CCCCC3)cc2)c2[nH]c3ccccc3c21.[Cl-] | 0.375 | 0.21 | – | 0.455 | 0.287 | 11 | 0.176 | 3.4 | 8.2 | 2.6 | – |
| C[n+]1c2ccccc2c(NC2CCN(Cc3ccccc3O)CC2)c2[nH]c3ccccc3c21.[Cl-] | 0.536 | 0.108 | – | 0.276 | 0.185 | 10 | 0.418 | 0.6 | 14.8 | 0.7 | 43 |
| CN(C)CCNc1c2ccccc2[n+](C)c2c1[nH]c1ccccc12.[Cl-] | 0.062 | 0.12 | – | – | 0.066 | 111 | 0.085 | 3.1 | > 50 | 0.8 | – |
| C[n+]1c2ccccc2c(Nc2cccnc2)c2[nH]c3ccccc3c21.[Cl-] | 0.247 | 0.17 | – | 0.18 | 0.166 | 14 | 0.279 | 1 | 9.32 | 0.6 | – |
| C[n+]1c2cc(Cl)ccc2c(NC2CCNCC2)c2[nH]c3cc(Cl)ccc3c21.[Cl-] | 0.031 | 0.12 | – | 0.048 | 0.03 | 16 | 0.035 | 1.6 | 4.8 | 1.4 | – |
| C[n+]1c2cc(Cl)ccc2c(NC2CCNCC2)c2[nH]c3ccccc3c21.[Cl-] | 0.065 | 0.18 | – | 0.045 | 0.07 | 98 | 0.052 | 4.5 | 5.6 | 0.9 | – |
| CCN(CC)CCCNc1c2ccccc2[n+](C)c2c1[nH]c1ccccc12.[Cl-] | 0.02 | 0.127 | – | – | – | 78 | 0.029 | 9.1 | – | 1.1 | – |
| CC(CN(C)C)Nc1c2ccccc2[n+](C)c2c1[nH]c1ccccc12.[Cl-] (stereo unspecified) | 0.202 | 0.148 | – | 0.142 | 0.078 | 23 | 0.165 | 1.9 | 8.3 | 0.9 | 14 |
| CCN(CC)Cc1ccc(Nc2c3ccccc3[n+](C)c3c2[nH]c2ccccc23)cc1O.[Cl-] | 0.056 | 0.075 | – | 0.052 | 0.024 | 17 | 0.015 | 0.8 | 15.2 | 3.5 | – |
| C[n+]1c2ccccc2c(NC2CCN(Cc3ccccc3)CC2)c2[nH]c3ccccc3c21.[Cl-] | 0.056 | 0.125 | – | 0.108 | 0.086 | 21 | 0.059 | 0.68 | 12.8 | 1.8 | – |
| CCN(CC)CCNc1c2ccccc2[n+](C)c2c1[nH]c1ccccc12.[Cl-] | 0.13 | 0.41 | – | – | 0.07 | 34 | 0.072 | 1.14 | > 50 | 1.2 | – |
